Reference: ChEMBL document CHEMBL5653614, “Rescue of fragile X syndrome phenotypes in Fmr1 KO mice by the small-molecule PAK inhibitor FRAX486” (Proc Natl Acad Sci U S A, 2013)
Active and inactive are the calls of the source. The calls are words filed in the database; no cut-off is given here.

How the values were obtained:
[1] = molecular target: Serine/threonine-protein kinase PAK 3 (Homo sapiens, UniProt O75914); assay: Inhibition of PAK3 (unknown origin) by Z'-LYTE functional assay
Outline: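 Full-length PAK isoforms phosphorylating an optimized peptide substrate in a Z-LYTE biochemical kinase assay, 10-point inhibitor titration. Duplicates (n = 2, mean ± SEM) plotted semilog; IC50 from a variable-slope sigmoidal dose–response fit.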

[2] = Tmax in FVB.129P2 mouse plasma at 20 mg/kg,sc by LC-MS/MS analysis; type: ADME, organism-based
Outline: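 WT FVB.129P2 mice received a single s.c. injection of 20 mg/kg FRAX486 in 20% (wt/vol) hydroxypropyl-β-cyclodextrin. Blood was collected at time points from 15 min to 24 h, n = 2–3 per point. Plasma drug levels were quantified by LC-MS/MS and reported as mean ± SEM.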

[3] = Drug concentration in FVB.129P2 mouse plasma at 20 mg/kg,sc and measured upto 18 hrs by LC-MS/MS analysis; type: ADME, organism-based
Outline: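 WT FVB.129P2 mice got one s.c. injection of 20 mg/kg (2 mg/mL in 20% hydroxypropyl-β-cyclodextrin). Blood and forebrain were collected at time points from 15 min to 24 h. Forebrain was weighed, snap-frozen and homogenized in 2 volumes of cold PBS. Drug quantified by LC-MS/MS. n = 2–3, mean ± SEM.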

[4] = Drug uptake in FVB.129P2 mouse plasma at 20 mg/kg,sc for 5 days and measured after 24 hrs by LC-MS/MS analysis; type: ADME, organism-based; conditions: in vivo, 120 h, time 5 day
Outline: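 Mice dosed s.c. at 20 mg/kg once daily for up to 5 d; plasma and forebrain sampled 24 h after the last injection. Brain homogenized in 2 volumes of cold PBS; levels measured by LC-MS/MS. n = 3–4, mean ± SEM.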

Mus musculus [5] = assay: Protective activity in Fmr1 knockout FVB.129P2-Fmr1tm1Cgr/J mouse assessed as decrease in apical dendritic spine density in layer II/III pyramidal neurons segment 3 at 20 mg/kg, sc and measured after 8 hrs by Golgi-Cox technique analysis; type: functional, organism-based
Outline: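 Adult male WT and Fmr1 KO FVB mice given 20 mg/kg s.c. or vehicle; brains collected 8 h later and Golgi stained. Apical dendrites of layer II/III pyramidal neurons in temporal cortex, originating 50–100 µm from the soma, were divided into ten 10-µm segments and spines counted. 40–60 neurons from 4–6 mice per group; one-way ANOVA.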

Mus musculus [6] = assay: (§1) Anti-seizure activity against 124dB loud auditory stimulus induced Fmr1 knockout FVB.129P2-Fmr1tm1Cgr/J mouse model of audiogenic seizure assessed as decrease in sound-induced wild running at 20 mg/kg,sc for 8 hrs followed by audiogenic seizure induction by audiogenic seizure assay (Rvb=100%); type: functional; design: scale not given: the % may be the effect or the level left
Outline: (§2)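 Adult male mice (10–17 wk). Single s.c. dose (0, 10, 20 or 30 mg/kg) in 20% (wt/vol) hydroxypropyl-β-cyclodextrin vehicle; AGS induced 8 h later. Mouse acclimated 2 min in a clear acrylic two-chamber box, then exposed to a 124 dB sound. Scored as percentage of animals showing each sequential phase (wild running, seizure, death by respiratory arrest); χ2 test against vehicle.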

Mus musculus [7] = assay: Anti-seizure activity against 124dB loud auditory stimulus induced Fmr1 knockout FVB.129P2-Fmr1tm1Cgr/J mouse model of audiogenic seizure assessed as decrease in sound-induced seizure at 10 mg/kg,sc for 8 hrs followed by audiogenic seizure induction by audiogenic seizure assay (Rvb=100%); type: functional; design: scale not given: the % may be the effect or the level left; outline: as §2
Mus musculus [8] = assay: Anti-seizure activity against 124dB loud auditory stimulus induced Fmr1 knockout FVB.129P2-Fmr1tm1Cgr/J mouse model of audiogenic seizure assessed as decrease in sound-induced seizure at 30 mg/kg,sc for 8 hrs followed by audiogenic seizure induction by audiogenic seizure assay (Rvb=100%); type: functional; design: scale not given: the % may be the effect or the level left; outline: as §2
Mus musculus [9] = assay: as §1, with “seizure” for “wild running”, “5 days” for “8 hrs”, “induction after 8 hrs post-treatment” for “induction”, “(Rvb=96%)” for “(Rvb=100%)”; type: functional; design: scale not given: the % may be the effect or the level left; conditions: time 5 day
Outline: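 Adult male Fmr1 KO mice given 10 or 20 mg/kg s.c. daily for 5 d in 20% hydroxypropyl-β-cyclodextrin vehicle. AGS assay run 8 h after the final injection: 2 min acclimation in an acrylic chamber, then a 124 dB auditory stimulus. Incidence of wild running and seizure recorded; χ2 comparison with vehicle.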

Mus musculus [10] = assay: Protective activity in Fmr1 knockout FVB.129P2-Fmr1tm1Cgr/J mouse model of Fragile X syndrome assessed as decrease in horizontal movements at 20 mg/kg, sc for 5 days and measured for 30 mins by open field assay; type: functional, organism-based; conditions: time 5.0 day
Outline: (§3)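 Adult male WT and Fmr1 KO mice dosed s.c. at 20 mg/kg or vehicle for 5 d; tested 4–5.5 h after dosing. Single mouse in a novel open field for 30 min, tracked by infrared sensors in 1-min bins; bar-graph values averaged over minutes 18–30. Mice beyond 2 SD in total distance, or immobile for 5 consecutive minutes, were excluded.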

Mus musculus [11] = assay: Protective activity in Fmr1 knockout FVB.129P2-Fmr1tm1Cgr/J mouse model of Fragile X syndrome assessed as decrease in stereotypy count at 20 mg/kg, sc for 5 days by open field assay; type: functional, organism-based; conditions: time 5.0 day; outline: as §3
Mus musculus [12] = assay: Protective activity in FVB.129P2-Pde6b+ Tyr c-ch/AntJ wild type mouse assessed as decrease in counterclockwise revolutions at 20 mg/kg, sc for 5 days by open field assay; type: functional, organism-based; conditions: time 5.0 day; outline: as §3
Mus musculus [13] = assay: Protective activity in FVB.129P2-Pde6b+ Tyr c-ch/AntJ wild type mouse assessed as decrease in stereotypy count at 20 mg/kg, sc for 5 days by open field assay; type: functional, organism-based; conditions: time 5.0 day; outline: as §3
Mus musculus [14] = assay: Protective activity in Fmr1 knockout FVB.129P2-Fmr1tm1Cgr/J mouse model of Fragile X syndrome assessed as motor coordination at 20 mg/kg, sc and measured for 4 to 5.25 hrs by rotarod test; type: functional, organism-based; conditions: time 4-5.25 hrs
Outline: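 Adult male Fmr1 KO mice (FVB background, 10–17 wk old) got FRAX486 s.c. at 20 mg/kg as a 2 mg/mL solution in 20% (wt/vol) hydroxypropyl-β-cyclodextrin; vehicle-only controls. Rotarod was run 4–5.5 h after dosing. Latency to fall or jump off the rotating cylinder was recorded, with a maximum of 3 min. Three trials 30–40 min apart were averaged per mouse.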

Mus musculus [15] = assay: Protective activity in Fmr1 knockout FVB.129P2-Fmr1tm1Cgr/J mouse model of Fragile X syndrome assessed as balance on accelerating rotarod at 20 mg/kg, sc and measured for 4 to 5.25 hrs by rotarod test; type: functional, organism-based; conditions: time 4-5.25 hrs
Outline: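 Adult male WT and Fmr1 KO mice tested 4–5.5 h after s.c. 20 mg/kg or vehicle. Latency to fall or jump off the rotating cylinder recorded (max 3 min). Three trials per mouse, 30–40 min apart; per-mouse average latency compared.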

[16] = Toxicity in FVB.129P2-Pde6b+ Tyr c-ch/AntJ wild type mouse assessed as body weight change at 20 mg/kg,sc for 21 days; type: organism-based; conditions: in vivo, 504 h, time 21 day
[17] = Toxicity in Fmr1 knockout FVB.129P2-Fmr1tm1Cgr/J mouse assessed as body weight change at 20 mg/kg,sc for 21 days; type: organism-based; conditions: in vivo, 504 h, time 21 day

Chain of Serine/threonine-protein kinase PAK 3 (O75914 whole entry, canonical isoform): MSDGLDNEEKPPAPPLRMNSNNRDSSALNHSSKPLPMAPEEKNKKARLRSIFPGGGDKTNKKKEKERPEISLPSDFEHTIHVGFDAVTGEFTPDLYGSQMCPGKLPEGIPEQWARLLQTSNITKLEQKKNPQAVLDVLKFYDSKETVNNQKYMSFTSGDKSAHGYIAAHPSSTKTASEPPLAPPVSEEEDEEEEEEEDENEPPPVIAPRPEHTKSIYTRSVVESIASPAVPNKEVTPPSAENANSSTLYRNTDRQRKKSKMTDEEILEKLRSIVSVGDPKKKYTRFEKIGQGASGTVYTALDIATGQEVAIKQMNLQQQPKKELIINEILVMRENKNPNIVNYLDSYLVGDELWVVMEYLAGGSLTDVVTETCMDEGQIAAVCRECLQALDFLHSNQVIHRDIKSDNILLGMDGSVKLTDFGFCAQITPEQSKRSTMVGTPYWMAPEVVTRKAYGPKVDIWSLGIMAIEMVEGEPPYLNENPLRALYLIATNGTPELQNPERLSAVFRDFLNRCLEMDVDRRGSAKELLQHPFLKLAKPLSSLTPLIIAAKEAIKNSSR

For `CCn1c(=O)c(-c2ccc(Cl)cc2Cl)cc2cnc(Nc3ccc(N4CCNCC4)c(F)c3)nc21`, the IC50 [1] was 0.0553 µM, the Tmax [2] was 15 min and the concentration at 18 h [3] was > 100 ng/mL. The Drug uptake [4] was “Active”, the Activity (Mus musculus [5]) was “Active” and the Activity (Mus musculus [6]) was 25%. It also gave an Activity (Mus musculus [7]) of 80%, an Activity (Mus musculus [8]) of 0% and an Activity (Mus musculus [9]) of 42%. For the same molecule, the Activity (Mus musculus [10]) was “Active”, the Activity (Mus musculus [11]) was “Active” and the Activity (Mus musculus [12]) was “Active”. The Activity (Mus musculus [13]) was “Active”, the Activity (Mus musculus [14]) was “inactive” and the Activity (Mus musculus [15]) was “inactive”. The Activity [16] was “Non-Toxic” and the Activity [17] was “Non-Toxic”.
